Here are results for eleven molecules from ChEMBL document CHEMBL1255268, “Antimicrobial activities of Ceftaroline and ME1036 tested against clinical strains of community-acquired methicillin-resistant Staphylococcus aureus” (2008).

Converted amounts (≈) assume the structure as drawn.

Common to all, as to assay type: functional
Assay [1] concerns Staphylococcus aureus. Nature of the assay: Antimicrobial activity against community-acquired methicillin resistant Staphylococcus aureus expressing PVL and mec type IV gene by broth microdilution method. A digest of the protocol:
(§1)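 Reference broth microdilution MICs per CLSI, with CLSI interpretive criteria (M100-S17) used for susceptible/resistant categories. Panel: 152 CA-MRSA clinical isolates from human infections, collected 2000–2005 at 47 US medical centres. Strains typed by multiplex PCR for SCCmec type (mecA as internal control), with products run on 2% agarose in Tris-acetate-EDTA and stained with ethidium bromide.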

The subject of assay [2] is Staphylococcus aureus. Nature of the assay: Antimicrobial activity against community-acquired methicillin resistant Staphylococcus aureus expressing PVL and mec type IV gene assessed as resistant strains by broth microdilution method. A digest of the protocol: as §1
The test system of assay [3] is Staphylococcus aureus. Nature of the assay: Antimicrobial activity against community-acquired methicillin resistant Staphylococcus aureus expressing PVL gene and mec type IV gene assessed as susceptible strains by broth microdilution method. A digest of the protocol:
as §1

For `C[C@@H](O)[C@H]1C(=O)N2C(C(=O)[O-])=C(c3cn4cnc(C(=O)c5ccc[n+](CC(N)=O)c5)c4s3)[C@H](C)[C@H]12`, in the assay with Staphylococcus aureus [1], the MIC50 was determined as 0.12 µg/mL (≈ 0.242 µM) and the MIC90 was 0.25 µg/mL (≈ 0.505 µM).

On to `CCCCCCCCCC(=O)N[C@@H](Cc1c[nH]c2ccccc12)C(=O)N[C@H](CC(N)=O)C(=O)N[C@@H](CC(=O)O)C(=O)N[C@@H]1C(=O)NCC(=O)N[C@@H](CCCN)C(=O)N[C@@H](CC(=O)O)C(=O)N[C@H](C)C(=O)N[C@@H](CC(=O)O)C(=O)NCC(=O)N[C@H](CO)C(=O)N[C@@H]([C@H](C)CC(=O)O)C(=O)N[C@@H](CC(=O)c2ccccc2N)C(=O)O[C@@H]1C`, for which the Activity in the assay with Staphylococcus aureus [2] is recorded as 0%. In the assay with Staphylococcus aureus [1], this molecule registered a minimum inhibitory concentration (MIC) of 0.25 µg/mL (≈ 0.154 µM), an MIC50 of 0.25 µg/mL (≈ 0.154 µM) and an MIC90 of 0.5 µg/mL (≈ 0.309 µM). In the assay on Staphylococcus aureus [3], the Activity is recorded as 100%.

With `CO/N=C(\C(=O)N[C@@H]1C(=O)N2C(C(=O)O)=C(CSc3nc(=O)c(O)nn3C)CS[C@H]12)c1csc(N)n1` [CEFTRIAXONE], the Activity is recorded as 98.7% in the assay on Staphylococcus aureus [2] and 0% with Staphylococcus aureus [3]. The molecule further displayed an MIC50 against Staphylococcus aureus [1] of 32 µg/mL (≈ 57.7 µM). The molecule also registered an MIC90 in the assay on Staphylococcus aureus [1] of over 32 µg/mL.

Regarding `CCC[C@@H]1C[C@@H](C(=O)N[C@@H]([C@H]2O[C@H](SC)[C@H](O)[C@@H](O)[C@H]2O)[C@H](C)Cl)N(C)C1` [CLINDAMYCIN], the Activity in the assay with Staphylococcus aureus [2] was 0%. Also, in the assay on Staphylococcus aureus [1], the MIC is at most 0.25 µg/mL, the MIC50 is at most 0.25 µg/mL and the MIC90 was at most 0.25 µg/mL. Moreover, in the assay with Staphylococcus aureus [3], the Activity is 100%.

With `CC[C@H]1OC(=O)[C@H](C)[C@@H](O[C@H]2C[C@@](C)(OC)[C@@H](O)[C@H](C)O2)[C@H](C)[C@@H](O[C@@H]2O[C@H](C)C[C@H](N(C)C)[C@H]2O)[C@](C)(O)C[C@@H](C)C(=O)[C@H](C)[C@@H](O)[C@]1(C)O` [ERYTHROMYCIN], the Activity in the assay on Staphylococcus aureus [2] amounted to 98%. Further, in the assay on Staphylococcus aureus [1], the MIC50 is over 8 µg/mL and the MIC90 is over 8 µg/mL. Further, in the assay on Staphylococcus aureus [3], the Activity came to 1.3%.

Take `C[C@@H](O)[C@H]1C(=O)N2C(C(=O)O)=C(SCCNC=N)C[C@H]12` [IMIPENEM ANHYDROUS]: the Activity in the assay on Staphylococcus aureus [2] is reported as 0%. In the assay on Staphylococcus aureus [1], this molecule came in with a minimal inhibitory concentration (MIC) of at most 0.5 µg/mL, an MIC50 of at most 0.5 µg/mL and an MIC90 of at most 0.5 µg/mL. In addition, the Activity in the assay with Staphylococcus aureus [3] is 100%.

With `C[C@H]1COc2c(N3CCN(C)CC3)c(F)cc3c(=O)c(C(=O)O)cn1c23.C[C@H]1COc2c(N3CCN(C)CC3)c(F)cc3c(=O)c(C(=O)O)cn1c23.O` [LEVOFLOXACIN], in the assay on Staphylococcus aureus [2], the Activity was found to be 7.2%. Also, in the assay with Staphylococcus aureus [1], the MIC50 came out at 0.25 µg/mL and the MIC90 was 0.5 µg/mL. Moreover, in the assay on Staphylococcus aureus [3], the Activity stood at 92.8%.

For `CC(=O)NC[C@H]1CN(c2ccc(N3CCOCC3)c(F)c2)C(=O)O1` [LINEZOLID], in the assay with Staphylococcus aureus [1], the MIC50 stood at 2 µg/mL (≈ 5.93 µM) and the MIC90 came out at 2 µg/mL (≈ 5.93 µM). The Activity in the assay on Staphylococcus aureus [3] is given as 100%.

Turning to `C[C@@H](O)[C@H]1C(=O)N2C(C(=O)O)=C(S[C@@H]3CN[C@H](C(=O)N(C)C)C3)[C@H](C)[C@H]12` [MEROPENEM], the Activity is on record as 0% with Staphylococcus aureus [2] and 98% in the assay with Staphylococcus aureus [3]. In the assay with Staphylococcus aureus [1], this molecule returned an MIC50 of 2 µg/mL (≈ 5.22 µM). Further, in the assay with Staphylococcus aureus [1], the MIC90 was 2 µg/mL (≈ 5.22 µM).

Regarding `CN(C)[C@@H]1C(O)=C(C(N)=O)C(=O)[C@@]2(O)C(O)=C3C(=O)c4c(O)cccc4[C@@](C)(O)[C@H]3C[C@@H]12` [TETRACYCLINE], the Activity in the assay on Staphylococcus aureus [2] was found to be 4.6%. In the assay on Staphylococcus aureus [1], the MIC was at most 0.5 µg/mL, the MIC50 is at most 0.5 µg/mL and the MIC90 was at most 0.5 µg/mL. Further, the Activity with Staphylococcus aureus [3] turned out to be 94.7%.

`CN[C@H](CC(C)C)C(=O)N[C@H]1C(=O)N[C@@H](CC(N)=O)C(=O)N[C@H]2C(=O)N[C@H]3C(=O)N[C@H](C(=O)N[C@H](C(=O)O)c4cc(O)cc(O)c4-c4cc3ccc4O)[C@H](O)c3ccc(c(Cl)c3)Oc3cc2cc(c3O[C@@H]2O[C@H](CO)[C@@H](O)[C@H](O)[C@H]2O[C@H]2C[C@](C)(N)[C@H](O)[C@H](C)O2)Oc2ccc(cc2Cl)[C@H]1O` [VANCOMYCIN]: in the assay on Staphylococcus aureus [2], the Activity is listed as 0%. Besides, in the assay with Staphylococcus aureus [1], the MIC50 is 1 µg/mL (≈ 0.69 µM) and the MIC90 was determined as 1 µg/mL (≈ 0.69 µM). In the assay with Staphylococcus aureus [3], the Activity is given as 100%.
